KCNQ1 block: inhibitors of human KCNQ1 potassium channel | CHO-K1 KCNQ1, FluxOR thallium flux fluorescence; hits give high values | P51787 | B-score at 10 µM | actives 1.3% (n = 310,000) | AID 2642;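 active = compounds whose thallium flux B-score, printed positive for inhibition, exceeds three library SD while starting fluorescence stays within three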;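 also: channel opened by potassium depolarization with thallium stimulus after 20 min compound exposure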
KCNK9 block: inhibitors of human KCNK9 two-pore domain potassium channel; AID 488922; actives 1.2% (n = 310,000); HEK293 KCNK9, FluxOR thallium flux fluorescence; hits give low values; Q9NPC2; B-score at 10 µM;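 active = ratio B-score over 3 SD below the library mean, with starting fluorescence within 5 SD of its mean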;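 also: negative B-score means less thallium flux so channel inhibition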
KCNK3 inh: human KCNK3 channel inhibition, primary screen; AID 602410; O14649; CHO-KCNK3 thallium flux, FluxOR fluorescence; hits give low values; B-score at 10 µM; actives 0.84% (n = 340,000);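 active = B-score under library mean minus 4 SD, starting fluorescence ratio at most library mean plus 5 SD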;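 also: more negative B-score means stronger inhibition of thallium flux through KCNK3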
Target sequence (O14649 whole entry, looked up): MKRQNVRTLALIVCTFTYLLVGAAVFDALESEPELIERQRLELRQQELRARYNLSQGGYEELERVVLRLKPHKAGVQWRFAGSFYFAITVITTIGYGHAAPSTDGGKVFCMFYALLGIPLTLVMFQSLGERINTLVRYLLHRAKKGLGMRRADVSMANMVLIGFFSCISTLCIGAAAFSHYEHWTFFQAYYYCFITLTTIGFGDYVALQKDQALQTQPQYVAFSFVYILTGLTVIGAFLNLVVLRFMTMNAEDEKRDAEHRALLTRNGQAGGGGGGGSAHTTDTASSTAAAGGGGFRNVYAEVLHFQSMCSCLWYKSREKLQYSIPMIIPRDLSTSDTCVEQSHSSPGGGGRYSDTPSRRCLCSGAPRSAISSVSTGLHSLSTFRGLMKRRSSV
KCNQ1 pot: human KCNQ1 channel potentiation or activation; actives 0.35% (n = 310,000); P51787; AID 2648; CHO-K1 KCNQ1, thallium flux FluxOR fluorescence; hits give high values; B-score at 10 µM;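 active = fluorescence ratio B-score, a plate-corrected score, at least three library SD, with initial intensity B-score within 5 SD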
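Medium – assay buffer, equal DMSO in all wells · Material – CHO-K1 cell line with stable KCNQ1 potassium channel expression · Signal – kinetic FluxOR thallium fluorescence, 10-s 1-Hz baseline, 110-s post-stimulus read · Compound – single concentration per compound, DMSO matched to controls · Schedule – 37 °C overnight plating, 90-min dark dye load, 20-min compound pretreatment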
hERG protect: shields human hERG channel from block by proarrhythmic agents; activation (rescue from dofetilide block), less the hit threshold, % at 10 µM; CHO-hERG, FluxOR thallium flux, dofetilide IC70 present; actives 0.51% (n = 310,000); AID 1511;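 active = activation above the mean of controls blocked by dofetilide plus 5 SD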;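 also: thallium influx through hERG after potassium depolarization seen as dye fluorescence rise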
Kir21 block: Kir2.1 (mouse) channel inhibition. P35561. HEK293-Kir2.1, FluxOR thallium flux fluorescence; hits give low values. B-score at 10 µM. actives 0.85% (n = 310,000). AID 1672;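 active = fluorescence ratio B-score at or below minus 3 SD of library scores, with starting-brightness B-score within 2 SD, cut at about -4.2 in these data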;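 also: channel flux triggered by added potassium and thallium sulfate stimulus; B-score of peak minus minimum fluorescence over baseline after thallium stimulus; more negative B-score means stronger Kir2.1 block with less thallium influx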
KCNK9 block conf: human KCNK9 inhibitor confirmation; shares compounds with KCNK9 block; HEK293 KCNK9 cells, FluxOR thallium flux fluorescence; inhibition, % at 10 µM; actives 43% (n = 4,900); AID 492992;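 active = thallium signal inhibited by more than 5 SD of the compound-free buffer control wells, on both duplicate plates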
Kir21 sel: tests whether KCNK9 modulators also affect mouse Kir2.1; shares compounds with KCNK9 block; Kir2.1 cells, FluxOR thallium flux fluorescence; inhibition, % at 10 µM; actives 4% (n = 4,900); AID 492993;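 active = thallium signal drop more than 5 SD beyond the mean of the no-compound control wells, seen in both duplicate plates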;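 also: signal is fluorescence rise after thallium addition divided by baseline fluorescence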
KCNK9 uninduced: non-induced cell nonspecific activity of KCNK9 modulators | actives 40% (n = 4,900) | AID 492997 | inhibition, % at 10 µM | non-induced KCNK9-HEK293, FluxOR thallium flux | shares compounds with KCNK9 block;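 active = thallium signal drop beyond 5 SD of the untreated control mean, on both duplicate plates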
Each line names hits and unclear results; the compound was inactive in the other large screens (follow-up assays come after a bar, where shown). Rows were chosen to be rich in hits. Some 3.7% of all compounds tested hit in one or more screens of this group.

COc1cc(OC)cc(C(=O)Nc2cccc(C(C)=O)c2)c1	none
N/C(Cc1ccccc1)=N\OC(=O)c1cccc2ccccc12	KCNK9 block -11 | KCNK9 block conf inactive | Kir21 sel inactive | KCNK9 uninduced inactive
COc1ccc(-c2n(CC(=O)OC3CC(C)CCC3C(C)C)c3ccccc3[n+]2C)cc1 (configuration not stated)	KCNQ1 block 11, KCNK9 block -16.9, Kir21 block -13.1 | KCNK9 block conf 73.0% | Kir21 sel 80.0% | KCNK9 uninduced inactive
Cc1ccc(C2=NN(C(=O)CCl)C(c3ccco3)C2)o1 (configuration not stated)	none
COC(=O)c1cc(=O)n(CCc2ccccc2F)c(=Nc2ccc(F)c(Cl)c2)s1	KCNK9 block -14 | KCNK9 block conf 44.0% | Kir21 sel inactive | KCNK9 uninduced 36.0%
CCCn1ccnc1SC(C)C(=O)Nc1c(C)n(C)n(-c2ccccc2)c1=O (configuration not stated)	none (no result: KCNQ1 block, KCNK9 block, KCNQ1 pot, hERG protect, Kir21 block)
O=S1(=O)CC(O)C(N2CCCCC2)C1 (configuration not stated)	none
Cc1cc(NC(=O)CSc2nnc(-c3cccc(F)c3)n2N)no1	none (no result: KCNQ1 block, KCNK9 block, KCNQ1 pot, hERG protect, Kir21 block)
CSc1nc(C(=O)N2CCCC(N3CCN(c4ccccc4C)CC3)C2)cs1 (configuration not stated)	none | KCNK9 block conf inactive | Kir21 sel inactive | KCNK9 uninduced inactive
Cc1ccc(C)c(N2CCN(C3CCCC(C)C3)CC2)c1 (configuration not stated)	none | KCNK9 block conf inactive | Kir21 sel inactive | KCNK9 uninduced inactive
Cc1cc(Cl)ccc1OC(C)C(=O)N1CCCN(C(=O)C(C)Oc2ccc(Cl)cc2C)CC1 (configuration not stated)	KCNK9 block -15 | KCNK9 block conf 58% | Kir21 sel inactive | KCNK9 uninduced 30%
COc1ccc(/C=C/c2nc3ccccc3n2Cc2ccc(OC)c(OC)c2)cc1	KCNK9 block -8.1 | KCNK9 block conf 58% | Kir21 sel inactive | KCNK9 uninduced 33%
COc1ccc(-c2noc(C3CCCN(C(=O)c4cccc(C)c4)C3)n2)cc1 (configuration not stated)	none | KCNK9 block conf inactive | Kir21 sel inactive | KCNK9 uninduced inactive
CCCCn1c(NC(=O)c2ccco2)c(S(=O)(=O)c2ccc(C)cc2)c2nc3ccccc3nc21	none
CCc1ccc(/C=C2\SC(=S)N(CCCC(=O)Nc3ccccc3C(=O)O)C2=O)cc1	none | KCNK9 block conf inactive | Kir21 sel inactive | KCNK9 uninduced inactive
O=C1CC(=C(c2ccccc2)c2ccccc2)C(=O)N1CCCCN1CCN(c2cccc(Cl)c2)CC1	none
CCOc1ccc(/C=C2\SC(=S)N(CCC(=O)Nc3cccc(C(=O)O)c3)C2=O)cc1	none | KCNK9 block conf inactive | Kir21 sel inactive | KCNK9 uninduced inactive
COc1ccc(C(=O)CN2CCN(CCN3C(=O)c4cccc5cccc(c45)C3=O)CC2)cc1	none | KCNK9 block conf inactive | Kir21 sel inactive | KCNK9 uninduced inactive
O=C(Cc1ccc(S(=O)(=O)N2CCOCC2)s1)Nc1cc(Cl)ccc1Cl	none (no result: KCNQ1 block, KCNK9 block, KCNQ1 pot, hERG protect, Kir21 block)
CCCCOc1cccc(C(=O)NC(=S)Nc2cccc(C(F)(F)F)c2)c1	none | KCNK9 block conf inactive | Kir21 sel inactive | KCNK9 uninduced inactive
Cc1ccc(CCNC(=O)CSCc2ccc(F)cc2)cc1	none | KCNK9 block conf inactive | Kir21 sel inactive | KCNK9 uninduced inactive
O=C(COC(=O)c1ccc(Br)cc1)NCCc1ccccc1	none
Clc1ccccc1CN(Cc1ccco1)Cc1nnnn1C1CCCC1	KCNK9 block -9.9 | KCNK9 block conf 60% | Kir21 sel 47% | KCNK9 uninduced 41%
COc1ccc2oc(C(=O)OCC(=O)N(C)CC(=O)Nc3ccc(F)cc3)c(C)c2c1	none
Cc1ccc(C(=O)N2CCCC(N3CCN(c4cccc(C(F)(F)F)c4)CC3)C2)s1 (configuration not stated)	none | KCNK9 block conf inactive | Kir21 sel inactive | KCNK9 uninduced inactive
CCC(=O)N1c2ccc(S(=O)(=O)N3CCN(c4cc(C)ccc4C)CC3)cc2CC1C (configuration not stated)	none | KCNK9 block conf inactive | Kir21 sel inactive | KCNK9 uninduced inactive
O=C(Cc1ccc([N+](=O)[O-])cc1)Nc1nccs1	KCNK9 block -20 | KCNK9 block conf inactive | Kir21 sel inactive | KCNK9 uninduced inactive
COc1ccc(NC(C#N)c2ccccc2OCc2ccccc2)cc1 (configuration not stated)	KCNK9 block -8.33 | KCNK9 block conf inactive | Kir21 sel inactive | KCNK9 uninduced 24.0%
Cn1c(=NC(=O)CS(=O)(=O)c2ccccc2)sc2cc([N+](=O)[O-])ccc21	none
Cc1cc(C)c(OCC(=O)Nc2ccccc2N2CCOCC2)c(C)c1	KCNK9 block -10, KCNK3 inh -10 | KCNK9 block conf inactive | Kir21 sel inactive | KCNK9 uninduced 48%
O=C(Nc1ccc(F)c(F)c1)C1CCN(S(=O)(=O)c2cccs2)CC1	none (no result: KCNQ1 block, KCNK9 block, KCNQ1 pot, hERG protect, Kir21 block)
CSc1ccc(C(=O)C2CCCN(C(=O)c3cccc(N4CCOCC4)c3)C2)cc1 (configuration not stated)	none | KCNK9 block conf inactive | Kir21 sel inactive | KCNK9 uninduced inactive
CC1CCCCC1Nc1ncnc2sccc12 (configuration not stated)	none
O=c1c(Cc2ccc(Cl)cc2)c(O)ccn1Cc1cccc(Cl)c1	none | KCNK9 block conf inactive | Kir21 sel inactive | KCNK9 uninduced inactive
COc1cccc(CNC(=O)CSCc2cnn(-c3ccccc3)c2-n2cccc2)c1OC	none | KCNK9 block conf inactive | Kir21 sel 31% | KCNK9 uninduced inactive
CCOc1ccccc1C(=O)N[C@H](C(=O)OCc1cc([N+](=O)[O-])cc2c1OCOC2)C(C)C	KCNK9 block -10 | KCNK9 block conf 48% | Kir21 sel inactive | KCNK9 uninduced 25%
CCC(C)n1c(SCC(=O)Nc2ccccc2C(F)(F)F)nc2ccsc2c1=O (configuration not stated)	KCNK9 block -8.94 | KCNK9 block conf 26.0% | Kir21 sel inactive | KCNK9 uninduced 26.5%
COC(=O)c1sccc1NC(=S)N1CCN(c2ccc(F)cc2)CC1	KCNK9 block -9.69 | KCNK9 block conf inactive | Kir21 sel inactive | KCNK9 uninduced 32.0%
Cc1ccc(CSc2nc3ccsc3c(=O)n2Cc2ccccn2)cc1	KCNK9 block -14 | KCNK9 block conf 79.0% | Kir21 sel inactive | KCNK9 uninduced 44.0%
COc1ccc(NC(=O)CN(C)CC(=O)N2CCCCCC2)cc1	none (no result: KCNQ1 block, KCNK9 block, KCNQ1 pot, hERG protect, Kir21 block)
O=C(NCC1CCCO1)/C(=C/c1ccccc1F)NC(=O)c1ccccc1 (configuration not stated)	none
COc1ccc(N2CCN(Cc3cc4c(cc3Br)OCCO4)CC2)cc1	none | KCNK9 block conf inactive | Kir21 sel inactive | KCNK9 uninduced inactive
COc1ccc(NC2CCCN(C(=O)c3ccc(OC)o3)C2)cc1 (configuration not stated)	none | KCNK9 block conf inactive | Kir21 sel inactive | KCNK9 uninduced inactive
Cc1[nH][nH]c(=O)c1C(c1ccc(-c2ccc(C(=O)O)cc2)o1)c1c(C)[nH][nH]c1=O	none (no result: KCNQ1 block, KCNK9 block, KCNQ1 pot, hERG protect, Kir21 block)

Assay outcomes from PubChem BioAssay.
